# Laboratory results published in PubChem BioAssay.
# The source made the active and inactive calls.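 Rule for the calls, unless noted: active = GFP response above 150% of the DMSO level; inconclusive = fewer than 70 events counted for a yeast strain; inactive = the rest.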
# Key:
# [1] = RPL19A-GFP modulators, yeast TOR pathway, confirmation, cell-based, S. cerevisiae, flow cytometry, cherry picks, mother/daughter gates (AID 2270;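 active = GFP response below 50% of the DMSO control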); details: S. cerevisiae RPL19A-GFP strain, 3 h, at 10 µM, stronger effect = lower value, 100 = same GFP as DMSO wells
# [2] = LAP4-GFP expression modulators in yeast, confirmation, cell-based, cherry picks, flow cytometry, mother/daughter gates (AID 2271;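 active = GFP response above 150% of the DMSO control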;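 note: ratio of sample to DMSO plate mean so 100% equals DMSO level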); details: S. cerevisiae LAP4-GFP strain, 3 h, at 10 µM, stronger effect = higher value, 100 means same as DMSO control
# Outline: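 Test system: GFP-fusion yeast strain. Medium: synthetic complete (SC) yeast growth medium. Timing: 3 h treatment at 30 °C with rotation. Measured by: GFP by flow cytometry. Control set: positive rapamycin (400 ng/mL), negative DMSO.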
# [3] = modulators of MEP2-GFP levels in yeast, confirmation, S. cerevisiae, flow cytometry GFP, cherry picks (AID 2272;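 active = GFP response above 150% of the DMSO control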;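 note: ratio of well signal to plate DMSO mean so 100% equals DMSO level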); details: S. cerevisiae MEP2-GFP strain, 3 h, at 10 µM, stronger effect = higher value
# [4] = AGP1-GFP expression modulators, hit retest, confirmation, cell-based, flow cytometry, S. cerevisiae, cherry picks (AID 2273);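 note: median GFP channel fluorescence over the whole cell population gate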; details: S. cerevisiae AGP1-GFP strain, 3 h, at 10 µM
# [5] = modulators of CIT2-GFP expression in yeast, confirmation, S. cerevisiae, GFP fusion, cherry picks, mother/daughter gates (AID 2274); details: S. cerevisiae CIT2-GFP strain, flow cytometry, 3 h, at 10 µM, stronger effect = higher value
# [6] = measured here: daughter cell gate
# [7] = measured here: mother cell gate
# [8] = measured here: daughter cell gate response
# [9] = measured here: mother cell gate response
Structure (SMILES),GFP response vs DMSO [1],"GFP response vs DMSO [1, 6]","GFP response vs DMSO [1, 7]",GFP response relative to DMSO [2],"GFP response relative to DMSO [2, 8]","GFP response relative to DMSO [2, 9]",GFP response vs DMSO [3],"GFP response, % of DMSO [4]","GFP response, % of DMSO [5]","GFP response, % of DMSO [5, 6]","GFP response, % of DMSO [5, 7]"
Cc1ccc(C(=O)O)cc1N1C(=O)c2cccc3cc(Br)cc(c23)C1=O,101% (inactive),98.6%,100%,102% (inactive),99.1%,105%,103% (inactive),101% (inactive),97.3% (inactive),97.4%,98.1%
Cc1nc2ccccc2n2c(O)c(CC(=O)O)cc12,98.7% (inactive),98.5%,99.3%,103% (inactive),96.5%,99.5%,102% (inactive),98.9% (inactive),92.1% (inactive),96.4%,85.1%
COc1ccc(-c2nc(N)n(C(C)=O)n2)cc1,103% (inactive),102%,104%,95% (inactive),97.2%,95.2%,102% (inactive),97.4% (inactive),110% (inactive),110%,111%
Cc1ccc(NC(=O)CCCSc2nc3ccccc3[nH]2)cc1,99.6% (inactive),99.1%,100%,96.1% (inactive),98.2%,98.2%,98.8% (inactive),106% (inactive),113% (inactive),111%,114%
O=[N+]([O-])/C=C/c1cn(Cc2ccc(Cl)cc2)c2ccccc12,105% (inactive),102%,103%,95% (inactive),95.6%,96.2%,100% (inactive),98.3% (inactive),106% (inactive),106%,102%
CCCc1[nH]nc2c1C(c1ccc(OC)c(Cn3nnc4ccccc43)c1)C(C#N)=C(N)O2 (centres undefined),98% (inactive),98.6%,98.2%,104% (inactive),102%,103%,100% (inactive),103% (inactive),99.7% (inactive),99.1%,99.7%
N/C(Cc1ccc(Cl)cc1Cl)=N\OC(=O)c1ccccc1,99.2% (inactive),86.3%,89.4%,222% (active),145%,213%,125% (inactive),105% (inactive),181% (active),117%,157%
COc1cccc(NC(=O)/C=C/c2ccc([N+](=O)[O-])cc2)c1,96% (inactive),97.6%,93.2%,102% (inactive),101%,104%,109% (inactive),95.7% (inactive),88.6% (inactive),90.2%,88.2%
Cc1ccc(S(=O)(=O)N(CC(=O)NCc2ccncc2)Cc2ccccc2F)cc1,97.6% (inactive),97.1%,98.5%,99.2% (inactive),99.2%,97.2%,105% (inactive),102% (inactive),103% (inactive),101%,102%
